The source made the active and inactive calls. No cut-off for these calls is given here.
Experiments:
[1] = biological target: Beta-secretase 1 (Mus musculus) (UniProt P56818); test: Inhibition of BACE1 in C57BL6 mouse primary neuronal cells assessed as increase in mature APP level at 3 to 5 uM after 24 hrs by DAPI staining based immunofluorescence assay relative to control; design: scale not given: the % may be the effect or the level left
SH-SY5Y [2] = test: Inhibition of autophagy in human SH-SY5Y cells harboring wild type APP695 assessed as increase in lipidation of LC3-1 to LC3-2 at 5 uM after 24 hrs by DAPI staining based immunofluorescence assay relative to control; format: functional; design: scale not given: the % may be the effect or the level left
Method in brief: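 SY5Y-APPwt cells treated at 5 µM alongside untreated control. LC3-I to LC3-II lipidation quantified from western blot bands. LC3- and p62-positive vesicles scored inside cells by immunofluorescence.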

Beta-secretase 1 [3] = biological target: T1, Beta-secretase 1 (Homo sapiens, UniProt P56817); test: Inhibition of recombinant human BACE1 at 10 uM using Mca-S-E-[…]-L-D-AEF-R-K(Dnp)-R-R-NH2 as substrate after 60 mins by fluorescence assay relative to control
T1 sequence (P56817 whole entry): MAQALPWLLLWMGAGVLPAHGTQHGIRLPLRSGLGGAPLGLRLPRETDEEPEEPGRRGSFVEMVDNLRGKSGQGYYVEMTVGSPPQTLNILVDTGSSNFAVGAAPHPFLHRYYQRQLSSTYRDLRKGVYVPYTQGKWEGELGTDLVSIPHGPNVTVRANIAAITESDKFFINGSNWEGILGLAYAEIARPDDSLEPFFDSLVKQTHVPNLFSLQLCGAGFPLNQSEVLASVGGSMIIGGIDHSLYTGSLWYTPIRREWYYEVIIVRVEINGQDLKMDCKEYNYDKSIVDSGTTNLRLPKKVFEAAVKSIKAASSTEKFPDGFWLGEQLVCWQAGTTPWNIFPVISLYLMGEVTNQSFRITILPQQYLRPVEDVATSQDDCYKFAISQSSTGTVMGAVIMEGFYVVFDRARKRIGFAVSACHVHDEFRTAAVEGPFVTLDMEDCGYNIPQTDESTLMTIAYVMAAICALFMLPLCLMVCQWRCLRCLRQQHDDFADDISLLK
Method in brief: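 BACE-1 enzymatic activity was followed by cleavage of the fluorogenic peptide Mca-S-E-V-N-L-D-AE-F-R-K(Dnp)-R-R-NH2.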

Beta-secretase 1 [4] = biological target: T1, Beta-secretase 1; test: Inhibition of BACE1 in human SH-SY5Y cells harboring wild type APP695 assessed as increase in AICD level at 3 uM by Western blot method relative to chloroquine; format: cell-based
Method in brief: (§1)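 APP C-terminal fragments (αCTFs and AICD) were detected by Western blot and scored as band intensity. Compounds were tested at 1, 3 and 10 µM.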

Beta-secretase 1 [5] = biological target: T1, Beta-secretase 1; test: Inhibition of BACE1 in human SH-SY5Y cells harboring wild type APP695 assessed as increase in AICD level at 3 uM by Western blot method relative to untreated control; format: cell-based; method in brief: as §1
[6] = biological target: Beta-secretase 1 (Mus musculus) (UniProt P56818); test: Inhibition of BACE1 in C57BL6 mouse primary neuronal cells assessed as accumulation of AICD level up to 5 uM after 24 hrs by DAPI staining based immunofluorescence assay
Primary neuron [7] = test: Inhibition of autophagy in C57BL6 mouse primary neuronal cells assessed as increase in lipidation of LC3-1 to LC3-2 at 3 uM after 24 hrs by DAPI staining based immunofluorescence assay; format: functional
Method in brief: (§2)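 Autophagy markers were quantified against control: p62 expression and lipidation of LC3-I into LC3-II. Accumulation of p62- and LC3-positive vesicles was scored by immunofluorescence. This was done in SY5Y-APPwt cells and primary neurons.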

SH-SY5Y [8] = test: Inhibition of autophagy in human SH-SY5Y cells harboring wild type APP695 assessed as increase in lipidation of LC3-1 to LC3-2 up to 5 uM after 24 hrs in presence of autophagic inhibitor BafA1 by DAPI staining based immunofluorescence assay; format: functional, cell-based
Method in brief: (§3)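 Cells were co-treated with compound and the autophagic flux inhibitor bafilomycin A1. p62 and LC3 accumulation were then assessed in SY5Y-APPwt cells and primary neurons.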

SH-SY5Y [9] = test: Inhibition of autophagy in human SH-SY5Y cells harboring wild type APP695 assessed as increase in p62 expression at 5 uM after 24 hrs by DAPI staining based immunofluorescence assay relative to control; format: functional; design: scale not given: the % may be the effect or the level left; method in brief: as §2
Primary neuron [10] = test: Inhibition of autophagy in C57BL6 mouse primary neuronal cells assessed as increase in p62 expression up to 5 uM after 24 hrs in presence of autophagic inhibitor BafA1 by DAPI staining based immunofluorescence assay; format: functional; method in brief: as §3
Beta-secretase 1 [11] = biological target: T1, Beta-secretase 1; test: Inhibition of BACE1 in human SH-SY5Y cells harboring wild type APP695 assessed as reduction in amyloid beta (1 to 40) level up to 5 uM after 24 hrs by ELISA; format: cell-based
Method in brief: (§4)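 Aβ1-40 and Aβ1-42 levels were measured by ELISA in APPwt-expressing SH-SY5Y cells after compound treatment.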

Beta-secretase 1 [12] = biological target: T1, Beta-secretase 1; test: Inhibition of BACE1 in human SH-SY5Y cells harboring wild type APP695 assessed as reduction in amyloid beta (1 to 42) level up to 5 uM after 24 hrs by ELISA; format: cell-based; method in brief: as §4
Primary neuron [13] = test: Inhibition of autophagy in C57BL6 mouse primary neuronal cells assessed as increase in lipidation of LC3-1 to LC3-2 up to 5 uM after 24 hrs in presence of autophagic inhibitor BafA1 by DAPI staining based immunofluorescence assay; format: functional; method in brief: as §3
SH-SY5Y [14] = test: Inhibition of alpha secretase in human SH-SY5Y cells harboring wild type APP695 assessed as increase in sAPPalpha level up to 5 uM after 24 hrs by DAPI staining based electro-chemiluminescence immunoassay; format: cell-based
Beta-secretase 1 [15] = biological target: T1, Beta-secretase 1; test: Inhibition of BACE1 in human SH-SY5Y cells harboring wild type APP695 assessed as increase in alphaCTF level at 3 uM by Western blot method relative to chloroquine; format: cell-based; method in brief: as §1
Beta-secretase 1 [16] = biological target: T1, Beta-secretase 1; test: Inhibition of BACE1 in human SH-SY5Y cells harboring wild type APP695 assessed as reduction in sAPPbeta level up to 5 uM after 24 hrs by DAPI staining based electro-chemiluminescence immunoassay; format: cell-based
Beta-secretase 1 [17] = biological target: T1, Beta-secretase 1; test: Inhibition of BACE1 in human SH-SY5Y cells harboring wild type APP695 assessed as increase in alphaCTF level at 3 uM by Western blot method relative to untreated control; format: cell-based; method in brief: as §1
Beta-secretase 1 [18] = biological target: T1, Beta-secretase 1; test: Inhibition of BACE1 in human SH-SY5Y cells harboring wild type APP695 assessed as accumulation of APP-CTF level up to 5 uM after 24 hrs by ELISA; format: cell-based
SH-SY5Y [19] = test: Cytotoxicity against human SH-SY5Y cells harboring wild type APP695 assessed as reduction in cell viability after 24 hrs by LDH assay; format: cell-based
Beta-secretase 1 [20] = biological target: T1, Beta-secretase 1; test: Inhibition of BACE1 in human SH-SY5Y cells harboring wild type APP695 assessed as increase in mature APP level at 5 uM after 24 hrs by ELISA relative to control; format: cell-based; design: scale not given: the % may be the effect or the level left; conditions: in the assay text read “by Western blot” for “by ELISA”
Method in brief: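 Full-length APP was resolved and detected with APP-C17 antiserum as two bands. The 110 kDa band is the immature, neosynthesized form and the 115 kDa band is the mature, glycosylated form. Both bands were quantified against the control condition. This was done in SH-SY5Y-APPwt cells and in primary neuronal cultures.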

Primary neuron [21] = test: Inhibition of autophagy in C57BL6 mouse primary neuronal cells assessed as increase in p62 expression at 3 uM after 24 hrs by DAPI staining based immunofluorescence assay; format: functional; method in brief: as §2
SH-SY5Y [22] = test: Inhibition of autophagy in human SH-SY5Y cells harboring wild type APP695 assessed as increase in p62 expression up to 5 uM after 24 hrs in presence of autophagic inhibitor BafA1 by DAPI staining based immunofluorescence assay; format: functional, cell-based; method in brief: as §3
Beta-secretase 1 [23] = biological target: T1, Beta-secretase 1; test: Inhibition of BACE1 in human SH-SY5Y cells harboring wild type APP695 assessed as reduction in amyloid beta (1 to 40) level after 24 hrs by ELISA method; format: cell-based; method in brief: as §4
Beta-secretase 1 [24] = biological target: T1, Beta-secretase 1; test: Inhibition of BACE1 in human SH-SY5Y cells harboring wild type APP695 assessed as accumulation of AICD level up to 5 uM after 24 hrs by ELISA; format: cell-based
[25] = Cytotoxicity against C57BL6 mouse primary neuronal cells assessed as reduction in cell viability after 24 hrs by LDH assay; format: cell-based; conditions: primary neuron
[26] = biological target: Beta-secretase 1 (Mus musculus) (UniProt P56818); test: Inhibition of BACE1 in C57BL6 mouse primary neuronal cells assessed as accumulation of APP-CTF level up to 5 uM after 24 hrs by DAPI staining based immunofluorescence assay

Sequence of Beta-secretase 1 (Mus musculus) (P56818 whole entry): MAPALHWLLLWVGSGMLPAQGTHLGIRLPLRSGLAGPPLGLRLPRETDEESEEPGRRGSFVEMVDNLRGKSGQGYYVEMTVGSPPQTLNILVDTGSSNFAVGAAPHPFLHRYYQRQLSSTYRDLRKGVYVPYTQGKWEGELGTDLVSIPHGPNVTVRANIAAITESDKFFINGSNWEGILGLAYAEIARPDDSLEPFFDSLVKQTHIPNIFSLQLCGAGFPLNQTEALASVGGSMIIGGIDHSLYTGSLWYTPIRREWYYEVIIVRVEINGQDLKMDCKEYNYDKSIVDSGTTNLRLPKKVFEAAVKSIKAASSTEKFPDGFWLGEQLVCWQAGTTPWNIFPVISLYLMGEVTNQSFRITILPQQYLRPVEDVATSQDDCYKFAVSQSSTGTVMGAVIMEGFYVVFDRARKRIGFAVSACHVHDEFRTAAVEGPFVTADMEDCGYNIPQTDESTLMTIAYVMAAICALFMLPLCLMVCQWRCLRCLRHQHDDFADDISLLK

## CN(C)Cc1ccccc1-c1ccc(NCCCN2CCCCC2)c(OCCN2CCCCC2)c1
[1]
  Activity: 130%
SH-SY5Y [2]
  Activity: 591%
Beta-secretase 1 [3]
  inhibition: < 10%
Beta-secretase 1 [4]
  fold change (FC): 3.6
Beta-secretase 1 [5]
  fold change (FC): 40
[6]
  inhibition: Active
Primary neuron [7]
  inhibition: Active
SH-SY5Y [8]
  inhibition: Active
SH-SY5Y [9]
  Activity: 476%
Primary neuron [10]
  inhibition: Active
Beta-secretase 1 [11]
  inhibition: Active
Beta-secretase 1 [12]
  inhibition: Active
Primary neuron [13]
  inhibition: Active
SH-SY5Y [14]
  inhibition: Active
Beta-secretase 1 [15]
  fold change (FC): 6.4
Beta-secretase 1 [16]
  inhibition: Active
Beta-secretase 1 [17]
  fold change (FC): 30
Beta-secretase 1 [18]
  inhibition: Active
SH-SY5Y [19]
  Activity: Non-Toxic
Beta-secretase 1 [20]
  Activity: 221%
Primary neuron [21]
  inhibition: Active
SH-SY5Y [22]
  inhibition: Active
Beta-secretase 1 [23]
  IC50: 2.8 µM
Beta-secretase 1 [24]
  inhibition: Active
[25]
  Activity: Non-Toxic
[26]
  inhibition: Active
